High-throughput results from PubChem BioAssay.
MrgX1 agonist: agonists of human MrgX1 receptor | 310,000 compounds, 0.44% hits | MrgX1-HEK293 cells, Fluo-4 calcium fluorescence, agonist mode; stronger effect = higher value | AID 588627 | Q96LB2 | B-score at 10 µM;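 active = calcium response B-score plate-corrected fluorescence ratio at least 3 library SD, with starting fluorescence B-score inside 5 SD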
Target sequence (Q96LB2 whole entry, looked up): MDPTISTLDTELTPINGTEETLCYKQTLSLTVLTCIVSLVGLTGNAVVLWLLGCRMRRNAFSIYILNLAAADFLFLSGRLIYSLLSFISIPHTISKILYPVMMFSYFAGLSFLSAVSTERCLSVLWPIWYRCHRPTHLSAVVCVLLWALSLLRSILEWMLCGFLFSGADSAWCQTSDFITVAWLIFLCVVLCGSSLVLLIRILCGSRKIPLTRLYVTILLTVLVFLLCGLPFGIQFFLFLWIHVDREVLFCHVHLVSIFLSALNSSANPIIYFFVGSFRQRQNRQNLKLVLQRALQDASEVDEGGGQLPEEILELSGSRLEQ
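Material: MrgX1-expressing HEK293 cells; input: 15,000 cells per well; doses: test compound given as first of three sequential additions; schedule: overnight plating before 1 h dye loading; technique: Fluo-4 NW calcium-flux fluorescence, kinetic read; evaluation: baseline-normalised fluorescence change ratio, B-scored; control set: plate-wise positive and negative controls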
MrgX1 antagonist: human MrgX1 receptor antagonism, primary screen. Q96LB2. MRGX1-HEK293 calcium flux, Fluo-4, BAM8-22 antagonism; stronger effect = lower value. B-score at 10 µM. 310,000 compounds, 1.3% hits. AID 588676;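 active = calcium-response B-score plate-corrected more than 3 library SD below zero, starting fluorescence within 5 deviations, no agonist response on first addition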;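 note: peak minus trough fluorescence over baseline after final BAM8-22 challenge near maximal dose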
RGS4 block: human RGS4 inhibition | B-score at 10 µM | 310,000 compounds, 0.45% hits | HEK293 M3R/RGS4 inducible, Fluo-4 calcium flux; stronger effect = higher value; triggered by carbachol at its EC20;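 active = B-score, a plate-corrected calcium signal, over three deviations above library mean, with baseline fluorescence within five deviations of library mean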;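 note: RGS4 expression induced by doxycycline in cells with stable M3 receptor; B-score is computed from the integrated fluorescence ratio over baseline after carbachol; higher B-score means a larger calcium signal and so more RGS4 inhibition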
Target sequence (P49798 whole entry, looked up): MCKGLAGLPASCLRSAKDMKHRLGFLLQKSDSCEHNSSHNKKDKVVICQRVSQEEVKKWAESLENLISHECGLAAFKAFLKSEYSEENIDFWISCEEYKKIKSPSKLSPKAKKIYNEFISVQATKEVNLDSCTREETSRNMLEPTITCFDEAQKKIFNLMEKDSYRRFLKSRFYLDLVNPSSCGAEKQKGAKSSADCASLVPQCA
RGS4 act: potentiators or activators of RGS4; HEK293 M3R/inducible RGS4, carbachol calcium flux Fluo4; stronger effect = lower value; B-score at 10 µM; 310,000 compounds, 0.92% hits;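 active = B-score of the integrated calcium signal more than 4 SD below the library mean, with starting fluorescence not abnormally high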;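 note: negative B-score means reduced calcium response which marks RGS4 activation or potentiation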
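Reagent: ECmax carbachol challenge; Test system: M3R-expressing HEK293 line, RGS4 induced by doxycycline; Schedule: overnight RGS4 induction, 30 min dye load 37 °C, 20 min compound RT; Detection: calcium dye Fluo4 fluorescence; Read-out: Agonist-evoked peak-minus-minimum fluorescence over baseline, integrated ratio, B score.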
MrgX1 PAM: human MrgX1 positive allosteric modulation, primary screen; Q96LB2; MrgX1-HEK293, Fluo-4 calcium flux, FDSS; stronger effect = higher value; B-score at 10 µM; 310,000 compounds, 0.63% hits; AID 588675;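 active = plate-corrected calcium response at least 3 library SD above typical, normal starting fluorescence, not activating the receptor alone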;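 note: compound read alongside a low EC10 to EC30 dose of BAM8-22 agonist; peak minus trough fluorescence over baseline measured at the second addition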
MrgX1 allo conf: reconfirmed allosteric activator of human MrgX1 receptor; shares compounds with MrgX1 PAM; MrgX1-HEK293, Fluo-4 calcium fluorescence, FDSS; activation (ratio percentage), % at 10 µM; AID 602413; 1,200 compounds, 13% hits;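 active = ratio at least 3 SD above the weak peptide control, stable starting fluorescence, no direct agonism earlier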;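 note: compound followed by low BAM8-22 agonist challenge near EC20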
HEK293 Ca flux: activity in parental HEK293 cells lacking MrgX1; shares compounds with MrgX1 antagonist; Fluo-4 calcium fluorescence, FDSS; fluorescence ratio F(max-min)/F0 at 10 µM; 4,000 compounds, 2% hits; AID 624111;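 active = duplicate-averaged calcium fluorescence ratio at least three times the standard deviation of buffer wells, a nonspecific response in parental cells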
HEK293 Ca counter: counter-screen for MrgX1 allosteric activators: effect in parental HEK293 cells. 4,000 compounds, 0.4% hits. AID 624114. shares compounds with MrgX1 antagonist. parental HEK293 calcium flux, Fluo-4 fluorescence ratio; stronger effect = higher value. fluorescence ratio F(max-min)/F0 at 10 µM;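 active = calcium fluorescence ratio, averaged over duplicates, at least 3 SD of the buffer-well ratio, meaning a nonspecific response in receptor-free cells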;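 note: untransfected parental HEK293 lacking MrgX1 used as counterscreen for MrgX1 allosteric activators; fluorescence change taken during the second addition on a kinetic imager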
HEK293 Ca cntr2: activity in parental HEK293 cells lacking MrgX1 receptor | 4,000 compounds, 8.7% hits | fluorescence ratio F(max-min)/F0 at 10 µM | shares compounds with MrgX1 antagonist | Fluo-4 calcium fluorescence (FDSS); stronger effect = higher value;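 active = calcium fluorescence ratio at least three times the spread of buffer wells, meaning a non-specific response in parental cells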
Numbers stand for hits; . = inactive; / = no result shown. Compounds with a hit are over-represented: about 3.5% of the library has one in this group of screens.

SMILES | MrgX1 agonist | MrgX1 antagonist | RGS4 block | RGS4 act | MrgX1 PAM | MrgX1 allo conf | HEK293 Ca flux | HEK293 Ca counter | HEK293 Ca cntr2
Cc1cccc(C(=O)N2CCNC(=O)C2CC(=O)Nc2cccc(Cl)c2)c1 (stereo not given) | . | . | . | . | . | / | / | / | /
CCOC(=O)C(Cc1ccccc1)C(=O)NCc1cccnc1 (stereo not given) | . | . | . | . | 14 | . | . | . | .
Cn1c(=O)c2c(nc(CN3CCc4ccccc4C3)n2Cc2ccccc2F)n(C)c1=O | . | . | . | . | 25 | 38% | . | . | .
O=C(COC(=O)c1cccc(O)c1)Nc1ccc(OC(F)F)cc1 | . | . | . | . | 10 | . | . | . | .
O=C(Nc1nc2ccccc2[nH]1)c1ccc(Cl)cc1 | . | . | . | . | . | / | / | / | /
COc1ccccc1OCC(O)Cn1c(=N)n(Cc2ccccc2)c2ccccc21 (stereo not given) | . | . | . | . | . | / | / | / | /
COc1ccc(OCCC(=O)NCC23CC4CC(CC(C4)C2)C3)cc1 | . | . | . | . | 8.9 | . | . | . | .
CN1CCN(C(=S)c2cn(CCOc3ccccc3F)c3ccccc23)CC1 | . | . | . | . | . | / | / | / | /
CN1CCN(c2ccc(NC(=O)C(C)(c3ccccc3)c3ccccc3)cc2)CC1 | . | . | . | . | . | / | / | / | /
CCOC(=O)c1ccc(NC(=S)NCCc2ccccc2)cc1 | . | . | . | . | . | / | / | / | /
O=C(Nc1ccccn1)c1csc2c1CCCC2 | . | . | . | . | 8.6 | . | . | . | .
O=C(C1CC(=O)N(c2ccc(Cl)cc2)C1)N1CCC(c2nc3ccccc3[nH]2)CC1 (stereo not given) | . | . | . | . | . | / | / | / | /
Cn1c(=O)c2c(nc(N3CCCCCC3)n2Cc2cccc3ccccc23)n(C)c1=O | . | . | . | . | 7.5 | . | . | 51 | .
COc1ccc(C(=O)COC(=O)c2ccc(OC)c(OC)c2)cc1OC | . | . | . | . | . | / | / | / | /
CC(C)(C)NC(=O)CSc1nc(-c2ccc(F)cc2)cs1 | . | . | . | . | 9.4 | . | . | . | .
Cn1c(=O)n(C)c2cc(C(N)=O)ccc21 | . | . | . | . | 14.7 | . | . | . | .
Cc1ccc2cc(CN(C(=O)c3ccco3)c3cccc(C)c3C)c(=O)[nH]c2c1 | . | . | . | . | . | / | / | / | /
CSC1=NSC2=NC(=O)/C(=C\c3ccc(OC(=O)c4ccco4)cc3)C(=N)N12 | . | . | . | . | 41 | . | . | . | .
CCCc1cc(-c2n[nH]c(=S)n2-c2cccc(C)c2)cs1 | . | . | . | . | 8 | . | . | . | .
COC(=O)C1=C(C)N(C)C(C)=C(C(=O)OC)C1c1ccncc1 | . | . | . | . | . | / | / | / | /
Cc1cc(OCC(=O)Nc2ccncc2)ccc1[N+](=O)[O-] | . | . | . | . | . | / | / | / | /
Cc1cn2nc(N)c3ccccc3c2n1 | . | . | / | / | . | / | / | / | /
COCc1cc(=O)[nH]c(/N=C(\N)Nc2ccccc2C)n1 | . | . | . | . | 21 | . | . | . | .
Cc1nn(Cc2ccccc2)c(Cl)c1/C=C/C(=O)OCC(=O)NC(C)C(C)C (stereo not given) | . | . | . | . | . | / | / | / | /
Cc1ccc(C)c(S(=O)(=O)N2CCN(C(=O)Cc3ccccc3)CC2)c1 | . | . | . | . | . | / | / | / | /
SMILES | MrgX1 agonist | MrgX1 antagonist | RGS4 block | RGS4 act | MrgX1 PAM | MrgX1 allo conf | HEK293 Ca flux | HEK293 Ca counter | HEK293 Ca cntr2
CC(=O)N1CC(C)Sc2ccc(S(=O)(=O)NCCc3ccc(C)cc3)cc21 (stereo not given) | . | . | . | . | . | / | / | / | /
CSc1nc2ccccc2nc1N(C)S(=O)(=O)c1ccc(C)cc1 | . | . | . | . | . | / | / | / | /
Cc1ccc(C(=O)CSc2nnc(-c3ccco3)n2C)cc1 | . | . | . | . | . | / | / | / | /
COc1ccc(-c2cc(C(F)(F)F)n3ncc(C(=O)N(C)Cc4ccccc4)c3n2)cc1 | . | . | . | . | 6.9 | . | . | . | .
Cc1cccc(N=C2NC(=O)/C(=C3/C(=O)N(C)c4ccccc43)S2)c1C | . | . | . | . | 7.3 | . | . | . | .
C/C(N)=C(/C#N)C(=O)CSc1nc2ccccc2c(=O)n1-c1ccccc1C | . | . | . | . | . | / | / | / | /
